The target of experiment [1] is T1, Histone H3 methyltransferase DOT1 variant d (Mus musculus) (UniProt Q679P4).
T1 sequence (whole entry): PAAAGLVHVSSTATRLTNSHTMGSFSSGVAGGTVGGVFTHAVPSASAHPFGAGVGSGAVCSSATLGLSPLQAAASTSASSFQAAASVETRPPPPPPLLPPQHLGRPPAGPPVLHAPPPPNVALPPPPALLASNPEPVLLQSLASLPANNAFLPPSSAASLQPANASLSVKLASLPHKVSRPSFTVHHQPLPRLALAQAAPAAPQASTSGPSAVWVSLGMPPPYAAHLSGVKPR
Briefly: Inhibition of DOT1L in mouse bone marrow cell transformed with MLL-AF9 cells assessed as reduction in H3K36 methylation at 100 uM measured upto 9 days by Western blot analysis. The class given is cell-based. As to conditions: time day <=9.

The target of experiment [2] is T2, Histone-lysine N-methyltransferase, H3 lysine-79 specific (Homo sapiens, UniProt Q8TEK3). Briefly: Binding affinity to recombinant human N-terminal GST-tagged DOT1L (1 to 420 residues) expressed in Escherichia coli BL21 (DE3) assessed as increase in melting temperature at 100 uM incubated for 1 min by 1,8-ANS probe based thermal shift assay.
Target sequence in this assay (Q8TEK3 whole entry, looked up, the tested form may be a part): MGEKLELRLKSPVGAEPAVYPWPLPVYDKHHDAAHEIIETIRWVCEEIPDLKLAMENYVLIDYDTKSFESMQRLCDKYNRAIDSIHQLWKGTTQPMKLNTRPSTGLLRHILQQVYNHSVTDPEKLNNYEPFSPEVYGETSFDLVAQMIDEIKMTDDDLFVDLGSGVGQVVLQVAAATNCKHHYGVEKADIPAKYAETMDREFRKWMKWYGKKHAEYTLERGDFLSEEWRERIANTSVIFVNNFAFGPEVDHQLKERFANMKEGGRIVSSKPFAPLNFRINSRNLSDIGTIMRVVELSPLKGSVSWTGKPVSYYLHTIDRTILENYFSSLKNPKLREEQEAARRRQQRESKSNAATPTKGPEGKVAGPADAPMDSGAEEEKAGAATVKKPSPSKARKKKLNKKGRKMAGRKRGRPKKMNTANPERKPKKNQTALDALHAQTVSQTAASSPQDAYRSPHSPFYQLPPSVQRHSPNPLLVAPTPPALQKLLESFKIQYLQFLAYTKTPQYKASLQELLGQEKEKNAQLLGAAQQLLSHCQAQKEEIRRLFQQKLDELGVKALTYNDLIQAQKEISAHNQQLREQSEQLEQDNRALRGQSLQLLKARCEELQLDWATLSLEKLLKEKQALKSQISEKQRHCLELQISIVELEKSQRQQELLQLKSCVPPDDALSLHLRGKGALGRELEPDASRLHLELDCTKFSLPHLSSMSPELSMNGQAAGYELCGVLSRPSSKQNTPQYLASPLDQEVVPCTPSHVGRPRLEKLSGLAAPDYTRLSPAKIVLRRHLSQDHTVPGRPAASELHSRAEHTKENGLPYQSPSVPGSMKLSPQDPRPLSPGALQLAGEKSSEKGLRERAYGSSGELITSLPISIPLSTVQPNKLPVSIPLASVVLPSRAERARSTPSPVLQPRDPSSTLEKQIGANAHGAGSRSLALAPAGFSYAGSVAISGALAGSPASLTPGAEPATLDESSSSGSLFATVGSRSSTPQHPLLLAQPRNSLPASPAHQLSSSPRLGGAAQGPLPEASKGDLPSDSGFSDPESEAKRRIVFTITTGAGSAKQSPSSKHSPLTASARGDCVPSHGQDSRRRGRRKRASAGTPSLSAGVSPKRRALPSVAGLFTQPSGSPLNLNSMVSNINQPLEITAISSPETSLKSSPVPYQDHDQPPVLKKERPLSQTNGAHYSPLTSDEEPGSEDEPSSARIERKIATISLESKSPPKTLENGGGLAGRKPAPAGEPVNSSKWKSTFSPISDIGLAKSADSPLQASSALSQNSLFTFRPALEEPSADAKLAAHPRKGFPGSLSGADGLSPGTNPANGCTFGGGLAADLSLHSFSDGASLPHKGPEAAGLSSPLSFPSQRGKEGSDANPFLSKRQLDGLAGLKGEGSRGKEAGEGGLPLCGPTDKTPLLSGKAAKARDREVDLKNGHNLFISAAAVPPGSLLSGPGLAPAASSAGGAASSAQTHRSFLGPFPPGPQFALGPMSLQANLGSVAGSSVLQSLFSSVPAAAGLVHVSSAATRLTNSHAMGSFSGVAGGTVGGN
Experiment [3] deals with T1, Histone H3 methyltransferase DOT1 variant d (Mus musculus). Briefly: Inhibition of DOT1L in mouse bone marrow cell transformed with MLL-AF9 cells assessed as reduction in H3K79 methylation at 100 uM measured upto 9 days by Western blot analysis. The class given is cell-based. As to conditions: time day <=9, TDE = time-dependent effect. Background: A western blot detects proteins with antibodies after separation by electrophoresis.

For experiment [4] the target is unchanged. The experiment in a line: Inhibition of DOT1L in mouse bone marrow cell transformed with MLL-AF9 cells assessed as reduction in H3K27 methylation at 100 uM measured upto 9 days by Western blot analysis. The class given is cell-based. Conditions: time day <=9.
The target in experiment [5] is T2, Histone-lysine N-methyltransferase, H3 lysine-79 specific. The experiment in a line: Inhibition of recombinant human N-terminal GST-tagged DOT1L (1 to 420 residues) expressed in Escherichia coli BL21 (DE3) using nucleosome as substrate incubated for 1 hr in presence of [3H]-SAM by liquid scintillation counting method. The procedure, abridged:
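GST-tagged DOT1L catalytic domain (1-420), expressed in E. coli BL21(DE3) and Ni-affinity purified, used at 125 nM. Compound added before SAM start; 1 hr at room temperature. Product captured on P81 filters, NaHCO3-washed, and counted by scintillation.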
Target sequence in this assay (Q8TEK3 whole entry, the tested form may be a part): as the sequence (Q8TEK3 whole entry, looked up, the tested form may be a part) above

Experiment [6] deals with Bone marrow cell. The experiment in a line: Induction of cell differentiation in mouse bone marrow cells transformed with MLL-AF9 assessed as change in morphology at 3 uM incubated for 6 days by Wright-Giemsa staining based inverted microscopy. The class given is functional. As to conditions: time 6.0 day. The procedure, abridged: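 Cells taken on day 6 of the proliferation culture (MLL-AF9 murine line, IMDM + 15% FBS + IL-3, re-dosed at each split, 0.3% DMSO). Cytospun onto slides, Wright-Giemsa stained, and imaged under bright field on an inverted microscope to assess morphology.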

Activity calls are given as the source filed them. The rule behind the calls is not given here.

As to `Nc1ncnc2c1ncn2[C@@H]1O[C@H](CNCc2ccc(OCC(=O)Nc3ccccn3)cc2)[C@@H](O)[C@H]1O`, the inhibition result in experiment [1] and in experiment [4] was “inactive” in each case. Further, the outcome in experiment [2] was Active. Besides, the inhibition entry in experiment [3] was “Tde”. Besides, in experiment [5], the IC50 amounted to 54.9 µM.

Take `CC(C)N(CCCNC(=O)Nc1ccc(C(C)(C)C)cc1)C[C@H]1O[C@@H](n2ccc3c(N)ncnc32)[C@H](O)[C@@H]1O`: in experiment [6], the outcome was Active.

The term IC50 denotes the concentration that inhibits the measured activity by half.

The record behind these values is ChEMBL document CHEMBL4680176, “Identification of DOT1L inhibitors by structure-based virtual screening adapted from a nucleoside-focused library” (Eur J Med Chem, 2020).
